Assay results taken from ChEMBL document CHEMBL2424634, “Synthesis and SAR studies of 5-(pyridin-4-yl)-1,3,4-thiadiazol-2-amine derivatives as potent inhibitors of Bloom helicase” (Bioorg Med Chem Lett, 2013).
Values after ≈ are worked out from the molar mass of the structure shown. Active and inactive are the calls of the source. The rule behind the calls is not given here.

Legend:
[1] = biological target: T1, RecQ-like DNA helicase BLM (Homo sapiens, UniProt P54132); experiment: Inhibition of BLM (unknown origin) by gel-based DNA unwinding assay
[2] = biological target: T2, ATP-dependent DNA helicase Q1 (Homo sapiens, UniProt P46063); experiment: Inhibition of RECQ1 (unknown origin) by gel-based DNA unwinding assay
T2 sequence (P46063 whole entry): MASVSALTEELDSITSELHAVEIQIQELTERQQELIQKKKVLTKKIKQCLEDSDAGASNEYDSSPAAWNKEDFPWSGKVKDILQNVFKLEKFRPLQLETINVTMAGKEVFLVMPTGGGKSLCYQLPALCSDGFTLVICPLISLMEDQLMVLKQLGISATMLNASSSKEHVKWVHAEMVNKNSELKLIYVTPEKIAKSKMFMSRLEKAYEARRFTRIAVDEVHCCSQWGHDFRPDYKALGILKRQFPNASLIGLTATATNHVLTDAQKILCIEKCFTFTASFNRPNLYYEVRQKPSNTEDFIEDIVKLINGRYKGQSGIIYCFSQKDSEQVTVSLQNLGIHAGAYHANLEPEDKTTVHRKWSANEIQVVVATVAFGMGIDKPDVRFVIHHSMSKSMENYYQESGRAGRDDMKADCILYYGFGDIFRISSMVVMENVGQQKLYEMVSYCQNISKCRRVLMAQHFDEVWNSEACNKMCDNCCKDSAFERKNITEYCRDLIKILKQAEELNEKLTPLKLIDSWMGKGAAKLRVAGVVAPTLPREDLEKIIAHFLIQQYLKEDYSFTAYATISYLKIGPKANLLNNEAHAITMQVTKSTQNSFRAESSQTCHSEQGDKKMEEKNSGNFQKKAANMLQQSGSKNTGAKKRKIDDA

[3] = biological target: Bifunctional 3'-5' exonuclease/ATP-dependent helicase WRN (Homo sapiens, UniProt Q14191); experiment: Inhibition of WRN (unknown origin) by gel-based DNA unwinding assay
Homo sapiens [4] = species on record: Homo sapiens; experiment: Selectivity ratio of IC50 for WRN (unknown origin) to IC50 for BLM (unknown origin)
[5] = Kinetic solubility of the compound in PBS buffer at pH 7.4; format: physicochemical; conditions: read-out: Kinetic_solubility
Method in brief: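 Kinetic solubility in PBS, pH 7.4, determined by chemiluminescent nitrogen detection (CLND) and by UV-Vis detection.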

[6] = Metabolic stability of the compound in mouse plasma assessed as compound remaining after 5 hrs; format: ADME, cell-free; conditions: read-out: Stability
Liver = experiment: Half life in mouse liver microsomes in presence of NADPH; format: ADME, Microsome
[7] = biological target: T1, RecQ-like DNA helicase BLM; experiment: Inhibition of BLM in human PSNF5 cells assessed as increase of sister chromatid exchange at 1 to 5 uM; format: cell-based
Method in brief: (§1)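 Used an isogenic pair of cell lines derived from GM08505 Bloom syndrome cells: PSNF5 (expresses BLM) and PSNG13 (lacks BLM). Cells were treated across a dose range and sister chromatid exchange frequency was scored.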

[8] = biological target: T1, RecQ-like DNA helicase BLM; experiment: Displacement of TAMRA-labeled oligonucleotide from BLM (unknown origin)
Homo sapiens [9] = species on record: Homo sapiens; experiment: Increase of sister chromatid exchange in human BLM-deficient PSNG13 cells at 1 to 5 uM; format: functional; method in brief: as §1
[10] = biological target: T1, RecQ-like DNA helicase BLM; experiment: Inhibition of BLM (unknown origin) binding to single-stranded DNA by fluorescence polarization analysis
[11] = biological target: T1, RecQ-like DNA helicase BLM; experiment: Non-competitive inhibition of BLM (unknown origin) using ATP by Lineweaver-Burk double reciprocal plot analysis

T1 sequence (P54132 whole entry): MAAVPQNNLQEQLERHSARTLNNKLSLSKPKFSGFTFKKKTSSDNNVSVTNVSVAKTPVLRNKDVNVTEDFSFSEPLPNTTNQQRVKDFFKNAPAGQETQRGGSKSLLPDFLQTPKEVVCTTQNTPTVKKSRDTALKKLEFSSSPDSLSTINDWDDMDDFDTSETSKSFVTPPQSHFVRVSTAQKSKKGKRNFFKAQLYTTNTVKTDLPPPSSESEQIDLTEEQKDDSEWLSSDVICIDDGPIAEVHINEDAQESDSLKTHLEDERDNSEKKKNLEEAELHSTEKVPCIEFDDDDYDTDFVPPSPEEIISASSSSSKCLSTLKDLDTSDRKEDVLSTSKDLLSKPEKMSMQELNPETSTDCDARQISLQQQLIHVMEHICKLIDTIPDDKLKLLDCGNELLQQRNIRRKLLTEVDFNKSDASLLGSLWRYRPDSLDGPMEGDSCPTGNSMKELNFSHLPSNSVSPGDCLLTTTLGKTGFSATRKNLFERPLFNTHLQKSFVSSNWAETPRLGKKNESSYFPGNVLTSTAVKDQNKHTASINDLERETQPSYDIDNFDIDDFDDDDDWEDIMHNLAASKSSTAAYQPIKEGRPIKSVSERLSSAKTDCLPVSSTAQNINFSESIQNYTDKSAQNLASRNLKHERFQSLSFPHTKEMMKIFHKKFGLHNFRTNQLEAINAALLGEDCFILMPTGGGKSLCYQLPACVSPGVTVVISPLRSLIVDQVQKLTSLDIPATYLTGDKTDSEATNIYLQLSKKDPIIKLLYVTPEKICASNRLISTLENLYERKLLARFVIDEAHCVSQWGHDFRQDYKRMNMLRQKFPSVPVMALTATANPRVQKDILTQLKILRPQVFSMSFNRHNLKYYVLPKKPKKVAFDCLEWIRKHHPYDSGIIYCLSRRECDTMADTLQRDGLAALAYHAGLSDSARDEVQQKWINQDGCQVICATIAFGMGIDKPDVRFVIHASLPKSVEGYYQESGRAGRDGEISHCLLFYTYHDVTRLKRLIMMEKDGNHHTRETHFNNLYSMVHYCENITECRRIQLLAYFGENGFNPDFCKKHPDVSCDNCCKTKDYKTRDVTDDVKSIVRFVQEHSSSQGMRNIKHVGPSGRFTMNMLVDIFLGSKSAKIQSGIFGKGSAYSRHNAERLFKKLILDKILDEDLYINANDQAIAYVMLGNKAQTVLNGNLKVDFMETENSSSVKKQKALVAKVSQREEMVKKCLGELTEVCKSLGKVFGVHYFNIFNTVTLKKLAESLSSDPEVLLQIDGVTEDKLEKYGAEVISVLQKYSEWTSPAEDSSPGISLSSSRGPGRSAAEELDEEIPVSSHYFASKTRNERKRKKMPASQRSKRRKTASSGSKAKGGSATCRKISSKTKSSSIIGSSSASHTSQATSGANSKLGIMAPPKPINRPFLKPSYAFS
Sequence of Bifunctional 3'-5' exonuclease/ATP-dependent helicase WRN (Q14191 whole entry): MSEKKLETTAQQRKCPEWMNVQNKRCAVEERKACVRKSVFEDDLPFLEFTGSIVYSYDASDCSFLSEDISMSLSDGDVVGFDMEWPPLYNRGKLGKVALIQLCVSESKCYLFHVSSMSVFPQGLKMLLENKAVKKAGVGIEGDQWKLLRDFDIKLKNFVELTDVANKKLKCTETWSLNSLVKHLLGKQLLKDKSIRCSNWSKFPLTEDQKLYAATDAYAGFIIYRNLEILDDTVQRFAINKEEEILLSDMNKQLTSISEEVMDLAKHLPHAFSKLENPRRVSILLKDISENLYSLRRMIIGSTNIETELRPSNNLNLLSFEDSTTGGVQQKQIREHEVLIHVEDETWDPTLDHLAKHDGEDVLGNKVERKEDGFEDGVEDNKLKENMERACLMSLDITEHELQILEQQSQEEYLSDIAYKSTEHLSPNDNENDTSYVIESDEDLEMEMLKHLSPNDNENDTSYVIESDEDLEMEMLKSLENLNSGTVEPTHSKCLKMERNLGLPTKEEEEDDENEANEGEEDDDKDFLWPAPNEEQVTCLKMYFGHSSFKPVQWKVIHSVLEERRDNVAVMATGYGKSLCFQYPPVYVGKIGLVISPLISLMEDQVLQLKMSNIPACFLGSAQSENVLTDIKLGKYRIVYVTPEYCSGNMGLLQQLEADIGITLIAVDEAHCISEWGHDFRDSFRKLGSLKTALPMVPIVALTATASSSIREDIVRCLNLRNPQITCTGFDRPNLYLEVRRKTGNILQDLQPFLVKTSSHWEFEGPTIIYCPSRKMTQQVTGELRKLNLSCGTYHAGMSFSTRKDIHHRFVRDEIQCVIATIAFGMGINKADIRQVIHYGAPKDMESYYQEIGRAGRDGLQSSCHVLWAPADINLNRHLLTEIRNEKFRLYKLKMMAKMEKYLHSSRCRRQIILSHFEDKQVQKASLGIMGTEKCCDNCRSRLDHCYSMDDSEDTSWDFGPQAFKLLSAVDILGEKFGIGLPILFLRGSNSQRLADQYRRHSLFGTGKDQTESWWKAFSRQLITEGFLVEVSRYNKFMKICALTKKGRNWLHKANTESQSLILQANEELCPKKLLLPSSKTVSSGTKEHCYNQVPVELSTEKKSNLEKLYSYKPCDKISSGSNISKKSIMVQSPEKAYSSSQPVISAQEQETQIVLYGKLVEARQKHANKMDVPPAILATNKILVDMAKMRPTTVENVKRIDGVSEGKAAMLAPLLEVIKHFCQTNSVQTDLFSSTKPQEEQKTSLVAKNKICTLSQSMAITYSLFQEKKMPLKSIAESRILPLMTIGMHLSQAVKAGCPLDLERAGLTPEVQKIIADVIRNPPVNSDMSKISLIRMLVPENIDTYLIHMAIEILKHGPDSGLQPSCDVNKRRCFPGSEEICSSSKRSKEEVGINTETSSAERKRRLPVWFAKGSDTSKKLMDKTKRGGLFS

SMILES | IC50 ([1]; read-out: IC50) | IC50 [1] | further results
O=c1c(Nc2ccc(Cl)c(Cl)c2)c(Nc2nnc(-c3ccncc3)s2)c1=O | 4.3 µM |  | 
O=C(Nc1ccc(Cl)c(C(F)(F)F)c1)Nc1nnc(-c2ccncc2)s1 | 7.1 µM |  | 
CN(C(=O)Nc1ccc2ccccc2c1)c1nnc(-c2ccncc2)s1 |  | Not Active | 
O=C(Nc1ccc(Cl)c(Cl)c1)Nc1nnc(-c2ccncc2)s1 | 1.4 µM |  | IC50 [2]: > 50 µM; IC50 [3]: 3.4 µM; Ratio IC50 (Homo sapiens [4]): 2.4
O=C(Nc1ccc(Cl)c(Cl)c1)N1CCC(c2ccncc2)C1 (stereo not given) |  | Not Active | 
O=C(Nc1ccc(Br)cc1)Nc1nnc(-c2ccncc2)s1 | 12.6 µM |  | 
O=C(Nc1ccc(Cl)c(Cl)c1)Nc1nnc(-c2ccccn2)s1 |  | Not Active | 
O=C(Nc1ccc(Cl)c(Cl)c1)Nc1ncc(-c2ccncc2)s1 |  | Not Active | 
O=C(Nc1ccc(Cl)cc1)Nc1nnc(-c2ccncc2)s1 | 40 µM |  | 
O=C(Nc1ccccc1)Nc1nnc(-c2ccncc2)s1 |  | Not Active | 
O=C(Nc1ccc(Cl)c(Cl)c1)Nc1ccc(-c2ccncc2)s1 |  | Not Active | 
O=C(Nc1ccc(Cl)c(Cl)c1)Nc1cccc(-c2ccncc2)n1 | 4 µM |  | 
O=C(Nc1ccc(-n2ccnc2)c(F)c1)Nc1nnc(-c2ccncc2)s1 | 10 µM |  | 
O=C(Nc1ccc(Cl)c(Cl)c1)N1CCN(c2ccncc2)CC1 |  | Not Active | 
N#Cc1cc(NC(=O)Nc2nnc(-c3ccncc3)s2)ccc1F | 0.3 µM |  | IC50 [2]: > 50 µM; IC50 [3]: 2.2 µM; Ratio IC50 (Homo sapiens [4]): 7.3
O=C(Nc1ccc(Cl)c(Cl)c1)Nc1nnc(C2CCCCC2)s1 |  | Not Active | 
O=C(Nc1ccc(-n2cncn2)c(C(F)(F)F)c1)Nc1nnc(-c2ccncc2)s1 | 36 µM |  | 
N#Cc1ccc(NC(=O)Nc2nnc(-c3ccncc3)s2)cc1C(F)(F)F | 5.6 µM |  | 
O=C(Nc1ccc(Cl)c(Cl)c1)NC1CCN(c2ccncc2)CC1 |  | Not Active | 

SMILES | IC50 ([1]; read-out: IC50) | IC50 [1] | further results
N#Cc1cc(NC(=O)Nc2nnc(-c3ccncc3)s2)ccc1-c1cn[nH]c1 | 1.1 µM |  | solubility kinetic [5]: 10 µM (≈ 3.88 µg/mL); remaining at 5 h [6]: 100%; t1/2 (Liver): > 1.33 h; inhibition [7]: Dose-dependent effect; IC50 [2]: > 50 µM; inhibition [8]: Active; IC50 [3]: 7.1 µM; Activity (Homo sapiens [9]): inactive; Ratio IC50 (Homo sapiens [4]): 6.5; inhibition [10]: Dose-dependent effect; inhibition [11]: Active
O=C(Nc1ccc(F)c(F)c1)Nc1nnc(-c2ccncc2)s1 | 8.9 µM |  | 
Nc1cc(NC(=O)Nc2nnc(-c3ccncc3)s2)ccc1Cl | 11.2 µM |  | 
Cc1cc(NC(=O)Nc2nnc(-c3ccncc3)s2)ccc1F | 15.8 µM |  | 
O=C(Nc1ccc(F)cc1)Nc1nnc(-c2ccncc2)s1 | 14.1 µM |  | 
N#Cc1ccc(NC(=O)Nc2nnc(-c3ccncc3)s2)cc1 | 7.9 µM |  | 
Nc1ccc(NC(=O)Nc2nnc(-c3ccncc3)s2)cc1C(F)(F)F | 40 µM |  | 
O=C(Nc1ccc(Cl)c(Cl)c1)Nc1nnc(-c2ccncc2)o1 |  | Not Active | 
O=C(Nc1ccc(Cl)c(Cl)c1)Nc1nc(-c2ccncc2)cs1 | 28.1 µM |  | 
O=C(Cc1ccc2ccccc2c1)Nc1nnc(-c2ccncc2)s1 |  | Not Active | 
O=C(Nc1ccc(Cl)c([N+](=O)[O-])c1)Nc1nnc(-c2ccncc2)s1 | 1.3 µM |  | 
N#Cc1cc(NC(=O)Nc2nnc(-c3ccncc3)s2)ccc1-c1ccc[nH]1 | 1.8 µM |  | 
O=C(Nc1ccc(F)c(C(F)(F)F)c1)Nc1nnc(-c2ccncc2)s1 |  |  | solubility kinetic [5]: 1 µM (≈ 0.383 µg/mL); remaining at 5 h [6]: 100%; t1/2 (Liver): > 1.33 h; IC50 [2]: > 50 µM; IC50 [3]: 2.7 µM
N#C/N=C(/Nc1ccc(F)c(C(F)(F)F)c1)Nc1nnc(-c2ccncc2)s1 |  | Not Active | 
NC(=Nc1ccc(Cl)c(Cl)c1)Nc1nnc(-c2ccncc2)s1 | 14.1 µM |  | 
Cc1cc(NC(=O)Nc2nnc(-c3ccncc3)s2)ccc1Cl | 7.9 µM |  | 
N#Cc1ccc(NC(=O)Nc2nnc(-c3ccncc3)s2)cc1Cl | 1.6 µM |  | 
N#Cc1ccc(NC(=O)Nc2nnc(-c3ccncc3)s2)cc1Br | 0.91 µM |  | 
O=C(Nc1ccc(Cl)c(Cl)c1)Nc1nnc(NC2CCNCC2)s1 |  | Not Active | 

SMILES | IC50 ([1]; read-out: IC50) | IC50 [1] | further results
S=C(Nc1ccc(Cl)c(Cl)c1)Nc1nnc(-c2ccncc2)s1 | 4 µM |  | 
O=C(Nc1ccc(Cl)c(Cl)c1)Nc1cc(-c2ccncc2)n[nH]1 |  | Not Active | 
O=C(Nc1ccc(Cl)c(Cl)c1)Nc1nnc(N2CCNCC2)s1 |  | Not Active | 
N#Cc1cc(NC(=O)Nc2nnc(-c3ccncc3)s2)ccc1Cl | 0.1 µM |  | IC50 [3]: 1.6 µM; Ratio IC50 (Homo sapiens [4]): 16
O=C(Nc1ccc(Br)c(Br)c1)Nc1nnc(-c2ccncc2)s1 | 2.1 µM |  | IC50 [3]: 2.9 µM; Ratio IC50 (Homo sapiens [4]): 1.4
Nc1ccc(-c2nnc(NC(=O)Nc3ccc(Cl)c(Cl)c3)s2)cc1 | 49 µM |  | 
O=C(Nc1ccc(Cl)c(Cl)c1)Nc1nnc(-c2ccccc2)s1 |  | Not Active | 
O=C(Nc1ccc(-n2cncn2)c(F)c1)Nc1nnc(-c2ccncc2)s1 | 14.1 µM |  | 
Cc1cc(NC(=O)Nc2nnc(-c3ccncc3)s2)ccc1C#N | 3.2 µM |  | 
O=S(=O)(Cc1ccc(Cl)c(Cl)c1)Nc1nnc(-c2ccncc2)s1 |  | Not Active | 
N#Cc1cccc(NC(=O)Nc2nnc(-c3ccncc3)s2)c1 | 8.9 µM |  | 
O=C(Nc1ccc(Cl)c(Cl)c1)Nc1nnc(-c2cccnc2)s1 | 3.5 µM |  | 
Cc1cc(NC(=O)Nc2nnc(-c3ccncc3)s2)ccc1-c1cn[nH]c1 | 16.8 µM |  | 
Cc1cc(NC(=O)Nc2nnc(-c3ccncc3)s2)ccc1Br | 13.4 µM |  | 
CN1CCN(c2nnc(NC(=O)Nc3ccc(Cl)c(Cl)c3)s2)CC1 |  | Not Active | 
O=C(Nc1nnc(-c2ccncc2)s1)Oc1ccc2ccccc2c1 |  | Not Active | 
O=C(Nc1ccc(-c2cn[nH]c2)c(C(F)(F)F)c1)Nc1nnc(-c2ccncc2)s1 | 14.2 µM |  | 
O=C(Nc1ccc(Cl)c(Cl)c1)Nc1ccnc(-c2ccncc2)n1 |  | Not Active | 
N#Cc1cc(NC(=O)Nc2nnc(-c3ccncc3)s2)ccc1Br | 0.11 µM |  | IC50 [2]: > 50 µM; IC50 [3]: 1.1 µM; Ratio IC50 (Homo sapiens [4]): 10
